Reference: publication PMC1557817 (Nucleic Acids Research, 2006)
Where two headings read alike, the source gives them in different places.

How the values were obtained:
[1] = target: truncated human eRF3 (amino acids 139-637), C-terminal hexahistidine (human) (UniProt P15170); experiment: ITC
[2] = target: truncated human eRF3 (amino acids 139-637), C-terminal hexahistidine (human) (UniProt P15170); experiment: ITC; remark: listed apart in the source
human eRF3 = human eRF3 (Homo sapiens, UniProt P15170); experiment: ITC binding of ligands to eRF3
Summary of the method: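 Run at 25°C in phosphate buffer pH 7.5 (25 mM K2HPO4, 0.1 M KCl, 10% glycerol, 1 mM DTT), MgCl2 0–10 mM. Cell: 6–15 μM His-tagged human eRF3 (aa 139–637), alone or with full-length eRF1, both E. coli-expressed. Syringe: ligand at 50–300 μM, 10 μl injections. Dilution heat subtracted; one-set-of-sites fit gave Ka and ΔH; ΔG and ΔS calculated; 2–4 repeats.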

prokaryotic RF3 = conditions: 5 mM Mg^2+ ref 28; cited from earlier work
S.pombe eRF3 = conditions: 2.0–2.5 mM Mg^2+ ref 24; cited from earlier work
eRF3•GDP = eRF3•GDP (Homo sapiens, UniProt P15170); experiment: ITC binding of ligands to the eRF3•GDP complex; conditions: absence of eRF1
eRF1•eRF3 = eRF1•eRF3 (Homo sapiens, UniProt P15170); experiment: ITC binding of guanine nucleotides to the eRF1•eRF3 complex
eRF1•eRF3•GDP = eRF1•eRF3•GDP (Homo sapiens, UniProt P15170); experiment: Displacement ITC: eRF1•eRF3 saturated with GDP titrated with GTP; conditions: Tris buffer, 2 mM Mg^2+, competitive ligand binding model
Summary of the method: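 Proteins: human eRF1 and truncated human eRF3 (aa 139–637), both with a C-terminal His6 tag, expressed in E. coli, purified by Ni-NTA then anion exchange, and dialysed into assay buffer. Method: eRF1•eRF3 in the cell was saturated with one HPLC-purified nucleotide, then titrated with 10 μl aliquots of the other. K2 = Kapp(1 + K1[L1]). Run at 25°C, pH 7.5; dilution heats subtracted; 2–4 runs.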

human eRF1 (wild-type), C-terminal hexahistidine (from UniProt P62495 1-437) (natural protein)
dHobs (observed, not corrected for protonation) [1]: -13.5 kcal/mol
dHobs (observed, not corrected for protonation) [2]: -19.2 kcal/mol
stoichiometry N [2]: 0.47

Nc1nc2c(ncn2[C@@H]2O[C@H](COP(=O)(O)OP(=O)(O)O)[C@@H](O)[C@H]2O)c(=O)[nH]1 [GDP]
fold increase of Kd at 2 mM Mg^2+ versus absence of Mg^2+ (human eRF3; both phosphate and Tris buffers): 1.7 fold
Kd (prokaryotic RF3): 5.5 nM
affinity of GDP for yeast eRF3 (in words) (S.pombe eRF3): lost

Nc1nc2c(ncn2[C@@H]2O[C@H](COP(=O)(O)OP(=O)(O)OP(=O)(O)O)[C@@H](O)[C@H]2O)c(=O)[nH]1 [GTP]
GTP binding to eRF3 (in words) (human eRF3; phosphate or Tris, absence and presence of 2 mM Mg^2+): failed to reveal any measurable GTP binding
GTP binding to eRF3•GDP (in words) (eRF3•GDP): no binding was detected
constant of GTP binding relative to that of GDP binding (eRF1•eRF3; 2.0 mM Mg^2+): four times higher
GTP binding, direct titration (in words) (eRF1•eRF3; Tris buffer): signal is too low to be measured directly
fold increase of GTP affinity by Mg^2+ (eRF1•eRF3; physiological Mg^2+ versus absence of Mg^2+): 6 fold
GTP binding constant (eRF1•eRF3•GDP): 1.8e+06 M⁻¹
